Source: PubChem BioAssay
Records with an inconclusive call do not appear.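 Rule for the calls, unless noted: active = inhibition over a set limit, the all-compound mean plus 3 SD, in both replicate runs; inconclusive = over that limit in just one replicate run; inactive = at or under that limit in both runs.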

Columns and labels:
[1] = S. cerevisiae growth inhibition in permissive medium (OD615), pilot counter-assay for S. cerevisiae lifespan shortening project, permissive growth control (AID 705;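 active = growth inhibition above 25% in both replicates, a cutoff set 3 SD above the mean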); details: OD615, 24 h, at 10 µM, hits give high values
Summary of the method: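 Material: engineered DeaD yeast; compound dosing: one dose 10 µM, DMSO 0.25% final; measure: yeast growth inhibition indicated by reduced 24 h OD615; detection: OD615 turbidity read; incubation: cells pre-grown 4 h, then 24 h compound exposure, 30 °C humidified; medium: permissive synthetic complete medium with raffinose and galactose carbon sources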

[2] = S. cerevisiae growth inhibition in restrictive medium, OD615, pilot screen, restrictive growth control, yeast lifespan reduction project (AID 706;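 active = growth inhibition above a set limit, 3 SD over mean compound inhibition, in both replicates, cut at about 43% in these data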;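 note: modified DeaD lifespan yeast strain shifted to restrictive glucose medium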); details: OD615, 48 h, at 10 µM, hits give high values
Summary of the method: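 material = engineered S. cerevisiae DeaD strain | medium = glucose-based CSMM-D restrictive medium | times = 4 h pre-incubation, 48 h exposure at 30 °C | technique = OD615 absorbance reading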

[3] = doxorubicin toxicity protection in MRP-1 cells – H69AR cells, CellTiter-Glo, duplicate, MRP-1 activator project, pilot screen (AID 807;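 active = viability increase at or above a cutoff of the median across tested compounds plus 3 SD, cut at about 8.5% in these data, passing the limit was not always enough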;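 note: compound pretreatment 18-22 h then 72 h combined with doxorubicin; 0% = doxorubicin alone and 100% = vehicle without doxorubicin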); details: H69AR viability with doxorubicin, CellTiter-Glo luminescence; at 10 µM; hits give high values
[4] = viability of HCT116 without oncogenic beta-catenin – human colon tumor cells, pilot screen (AID 823;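 active = cell viability at or below a set limit in both duplicate runs, the limit being the all-compound median minus 4 SD, cut at about 23% in these data, passing the limit was not always enough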;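 note: 0% = wells killed by 20 µM Hyamine and 100% = untreated DMSO cell wells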); details: HCT116 beta-catenin knockout viability, CellTiter-Glo, 60 h; at 10 µM; hits give low values
[5] = viability of PTEN-null HCT116 cells – cell-based, HCT116 clonal line, CellTiter-Glo, pilot screen (AID 824;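 active = viability at or below 27.92% in each of two runs, the all-compound median minus 4 SD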;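 note: 0% = 20 µM Hyamine control and 100% = vehicle cell control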); details: HCT116 PTEN-deleted viability, 60 h, at 10 µM, hits give low values
[6] = RAM pathway blockade in budding yeast – dse1pr::URA3 reporter, 5-FOA selection, pilot screen (AID 869);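 note: 0% = DMSO wells with no growth and 100% = 10 µM 1-NA-PP1 with full growth; RAM network block rescues cells from 5-FOA so hits raise OD615 growth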; details: S. cerevisiae dse1pr::URA3 5-FOA growth, OD615, 2 d; at 10 µM; hits give high values; strain carries analog-sensitive mutant Cbk1 kinase
[7] = RAM signaling pathway blockade in yeast – S. cerevisiae, Pdr1DBD-CYC8 efflux-inhibited sensitized strain, primary screen (AID 1298;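 active = RAM network inhibition above 8.4% in each of two replicates, 3 SD over the compound average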;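 note: 0% = DMSO untreated cells without growth and 100% = 10 µM 1-NA-PP1 full growth; higher means more yeast growth rescued from 5-FOA killing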); details: S. cerevisiae cbk1-as DSE1-URA3 strain, 5-FOA growth OD615, 2 d; at 50 µM; hits give high values

COc1ccc2oc(-c3ccccc3)c(C(N)=O)c2c1
inactive: growth inhibition [1] 2.25% | growth inhibition [2] 11.4% | viability increase [3] -2.49% | viability [4] 99.1% | viability [5] 97.5% | inhibition [6] 0.53% | RAM network inhibition [7] 1.82%

CCCn1nc(NC(=O)CC(C)C)c2cc3ccccc3nc21
inactive: growth inhibition [1] -14.6% | growth inhibition [2] -11.4% | viability increase [3] -5.27% | viability [4] 87.5% | viability [5] 87.3% | inhibition [6] 2.49% | RAM network inhibition [7] 3.01%

CC(=O)Nc1ccc(S(=O)(=O)Nc2nc3ccccc3nc2Sc2nncn2C)cc1
inactive: growth inhibition [1] 1.94% | growth inhibition [2] 11.7% | viability increase [3] -2.89% | viability [4] 98.1% | viability [5] 98.1% | inhibition [6] 1.86% | RAM network inhibition [7] 2.12%

O=c1cc(N2CCN(c3ccccc3)CC2)[nH]c(=O)n1Cc1ccc(F)cc1
inactive: growth inhibition [1] 6.47% | growth inhibition [2] -4.22% | viability increase [3] 0.72% | viability [4] 89.6% | viability [5] 80.9% | inhibition [6] 2.68% | RAM network inhibition [7] 3.61%

O=C(CCCCn1c(=O)[nH]c2ccccc2c1=O)NCCc1c[nH]c2ccccc12
inactive: growth inhibition [1] -16.7% | growth inhibition [2] -25.8% | viability increase [3] -4.05% | viability [4] 93.5% | viability [5] 93.7% | inhibition [6] 0.945% | RAM network inhibition [7] 4.06%

CCCc1cc(C(=O)Nc2sc(C(C)=O)c(C)c2C(=O)OCC)no1
inactive: growth inhibition [1] -18.8% | growth inhibition [2] -30.5% | viability increase [3] -4.9% | viability [4] 86.2% | viability [5] 78.4% | inhibition [6] 1.46% | RAM network inhibition [7] 3.25%

CCOC(=O)c1ccc(NC(=O)C2C3C=CC(C3)C2C(=O)O)cc1 (configuration not stated)
inactive: growth inhibition [1] 5.27% | growth inhibition [2] 5.33% | viability increase [3] 0.55% | viability [4] 98.5% | viability [5] 106% | inhibition [6] 0.29% | RAM network inhibition [7] 1.09%

Cc1cccc(-n2ncc3c(NC(C)C)ncnc32)c1
inactive: growth inhibition [1] 5.47% | growth inhibition [2] 3.18% | viability increase [3] -0.3% | viability [4] 101% | viability [5] 84.3% | inhibition [6] 0.87% | RAM network inhibition [7] -0.57%

COc1ccc(NC(=O)c2cnn3c(C(F)(F)F)cc(-c4ccco4)nc23)cc1OC
inactive: growth inhibition [1] -11.5% | growth inhibition [2] -12.4% | viability increase [3] -0.73% | viability [4] 96.5% | viability [5] 93% | inhibition [6] 1.89% | RAM network inhibition [7] 2.09%

CC(=O)Nc1nnc(SCC(=O)NCCOc2ccccc2)s1
inactive: growth inhibition [1] -0.45% | growth inhibition [2] -7.88% | viability increase [3] -0.85% | viability [4] 98.9% | viability [5] 96.7% | inhibition [6] 0.52% | RAM network inhibition [7] 4.66%

Cc1cc(NC(=O)CSc2c3c(nc4ccccc24)CCC3)no1
inactive: growth inhibition [1] -4.17% | growth inhibition [2] 5.52% | viability increase [3] -6.01% | viability [4] 78.1% | viability [5] 74.6% | inhibition [6] 2.21% | RAM network inhibition [7] 2.01%

O=C1C(C=NCCCN2CCOCC2)=C(O)c2ccccc21
inactive: growth inhibition [1] -1.9% | growth inhibition [2] 10.5% | viability increase [3] -4.78% | viability [4] 98.6% | viability [5] 90.2% | inhibition [6] 0.71% | RAM network inhibition [7] 5.89%

CC(C)Sc1nnc(Cn2c(=O)sc3ccccc32)n1-c1ccccc1
inactive: growth inhibition [1] 1.75% | growth inhibition [2] -10.2% | viability increase [3] -0.05% | viability [4] 87.1% | viability [5] 86.5% | inhibition [6] -0.63% | RAM network inhibition [7] 5.84%

O=C(c1cc2ccccn2n1)N1CCN(Cc2ccccc2)CC1
inactive: growth inhibition [1] 1.21% | growth inhibition [2] 7.58% | viability increase [3] -0.74% | viability [4] 104% | viability [5] 87.7% | inhibition [6] 0.99% | RAM network inhibition [7] 2.76%

CCCN1CCC(N(C)CCc2ccc(OC)c(OC)c2)CC1
inactive: growth inhibition [1] -7.87% | growth inhibition [2] -16.1% | viability increase [3] -0.93% | viability [4] 88.4% | viability [5] 94.5% | inhibition [6] 0.465% | RAM network inhibition [7] 2.37%

Cc1cc(C)nc(NS(=O)(=O)c2ccc(Br)s2)c1
inactive: growth inhibition [1] -1.63% | growth inhibition [2] -7.46% | viability increase [3] -0.89% | viability [4] 95.9% | viability [5] 93.5% | inhibition [6] 0.28% | RAM network inhibition [7] 9.36%

C=CCSC1=C(C#N)C(c2ccc(C(C)C)cc2)CC(=O)N1 (configuration not stated)
inactive: growth inhibition [1] -11.6% | growth inhibition [2] 8.41% | viability increase [3] -1.41% | viability [4] 92.2% | viability [5] 96.3% | inhibition [6] 0.04% | RAM network inhibition [7] 5.66%

Cc1ccc(NC(=O)Cn2cc3c(n2)CCC(C)C3)cc1 (configuration not stated)
inactive: growth inhibition [1] -1.07% | growth inhibition [2] 2.22% | viability increase [3] 0.37% | viability [4] 106% | viability [5] 88.6% | inhibition [6] 0.39% | RAM network inhibition [7] 1.64%

Cn1cccc1Cc1nnc(SCC(=O)NCc2ccccc2)n1-c1ccc(F)cc1
inactive: growth inhibition [1] -3.32% | growth inhibition [2] 0.42% | viability increase [3] -3.08% | viability [4] 90.8% | viability [5] 89.8% | inhibition [6] 2.85% | RAM network inhibition [7] 2.8%

Cc1ccc(S(=O)(=O)NCC(=O)N2CCCCC2)cc1
inactive: growth inhibition [1] -11.1% | growth inhibition [2] -11.9% | viability increase [3] -1.13% | viability [4] 97.8% | viability [5] 102% | inhibition [6] 0.465% | RAM network inhibition [7] 1.88%

CCNc1nnc(-c2ccccc2OC)s1
inactive: growth inhibition [1] -2.37% | growth inhibition [2] 3.71% | viability increase [3] -0.41% | viability [4] 96% | viability [5] 103% | inhibition [6] -0.485% | RAM network inhibition [7] 5.21%

O=C(c1ccc(CS(=O)(=O)c2ccc(Br)cc2)o1)N1CCN(C2CCCCC2)CC1
inactive: growth inhibition [1] 0.435% | growth inhibition [2] 9.43% | viability increase [3] -3.78% | viability [4] 112% | viability [5] 95.8% | inhibition [6] 1.93% | RAM network inhibition [7] 0.46%

CC1CCN(c2nc(-c3ccccc3)c(C#N)c(=O)[nH]2)CC1
inactive: growth inhibition [1] -10.1% | growth inhibition [2] -13.7% | viability increase [3] -0.55% | viability [4] 101% | viability [5] 92.1% | inhibition [6] 1.46% | RAM network inhibition [7] 2.74%

O=S(=O)(c1ccc(OCc2nc3ccccc3s2)c(Cl)c1)N1CCOCC1
inactive: growth inhibition [1] -7% | growth inhibition [2] 9.42% | viability increase [3] -0.83% | viability [4] 91.5% | viability [5] 88.6% | inhibition [6] 1.26% | RAM network inhibition [7] -0.57%

CCn1cc(S(=O)(=O)CC(=O)Nc2ccc3c(c2)OCCO3)c2ccccc21
inactive: growth inhibition [1] -12.1% | growth inhibition [2] -19.9% | viability increase [3] 0.14% | viability [4] 101% | viability [5] 95.3% | inhibition [6] 2.54% | RAM network inhibition [7] 9.35%

CC(C)N(Cc1nc2ccccc2[nH]1)C(C)C
inactive: growth inhibition [1] 2.5% | growth inhibition [2] 4.54% | viability increase [3] -0.49% | viability [4] 94.1% | viability [5] 91.9% | inhibition [6] 1.25% | RAM network inhibition [7] 0.22%

C=CCn1c(SCCOC)nc2c1c(=O)[nH]c(=O)n2C
inactive: growth inhibition [1] 2.12% | growth inhibition [2] 0.43% | viability increase [3] -2.47% | viability [4] 99% | viability [5] 95% | inhibition [6] 0.665% | RAM network inhibition [7] -0.26%

Cc1ccc(Cn2ccc(NC(=O)c3cc(C(C)C)on3)n2)cc1
inactive: growth inhibition [1] -13.5% | growth inhibition [2] 5.14% | viability increase [3] 0.94% | viability [4] 97.1% | viability [5] 95.1% | inhibition [6] 1.97% | RAM network inhibition [7] 4.18%

O=C(Nc1nccs1)c1cc(S(=O)(=O)N2CCCCC2)ccc1Cl
inactive: growth inhibition [1] -6.76% | growth inhibition [2] -16.1% | viability increase [3] 0.46% | viability [4] 99.7% | viability [5] 88.6% | inhibition [6] 1.89% | RAM network inhibition [7] 4.88%

CCC(=O)Nc1sc2c(c1C(N)=O)CCN(C(C)=O)C2
inactive: growth inhibition [1] -12.9% | growth inhibition [2] -19.6% | viability increase [3] -0.72% | viability [4] 103% | viability [5] 105% | inhibition [6] 1.94% | RAM network inhibition [7] 3.29%

COC(=O)COC(=O)c1ccc(O)cc1
inactive: growth inhibition [1] 7.13% | growth inhibition [2] 4.2% | viability increase [3] -0.65% | viability [4] 99.5% | viability [5] 102% | inhibition [6] 2.5% | RAM network inhibition [7] 2.15%

O=C(Nc1nc2c(s1)COc1ccccc1-2)c1cccs1
inactive: growth inhibition [1] 0.91% | growth inhibition [2] -0.5% | viability increase [3] -4.13% | viability [4] 72.2% | viability [5] 71% | inhibition [6] 1.43% | RAM network inhibition [7] 3.54%

CN(C)CCCNc1ncnc2c1cnn2-c1ccccc1
inactive: growth inhibition [1] -5.54% | growth inhibition [2] -5.82% | viability increase [3] 2.9% | viability [4] 94.3% | viability [5] 106% | inhibition [6] 0.27% | RAM network inhibition [7] -0.77%

Oc1c(C(c2cccs2)N2CCOCC2)sc2ncnn12 (configuration not stated)
inactive: growth inhibition [1] 11.1% | growth inhibition [2] -3.88% | viability increase [3] 0.31% | viability [4] 105% | viability [5] 101% | inhibition [6] 0.895% | RAM network inhibition [7] 5.2%

Cc1nnc(Sc2nc3c(c(=O)[nH]c(=O)n3C)n2Cc2ccccc2Cl)s1
inactive: growth inhibition [1] -9.12% | growth inhibition [2] -9.02% | viability increase [3] -2.89% | viability [4] 96.8% | viability [5] 90.5% | inhibition [6] 1.07% | RAM network inhibition [7] 2.84%

Cc1ccc(C2=[N+]([O-])C3(CCCCC/C3=N\O)N(O)C2(C)C)o1 (configuration not stated)
inactive: growth inhibition [1] -1.35% | growth inhibition [2] -2.15% | viability increase [3] -1.16% | viability [4] 99% | viability [5] 93.7% | inhibition [6] -0.505% | RAM network inhibition [7] 1.01%
